Kir21 block: inhibitors of mouse Kir2.1 inward-rectifier potassium channel; B-score at 10 µM; 310,000 compounds, 0.85% hits; HEK293-Kir2.1, FluxOR thallium flux fluorescence; active compounds read low; P35561;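 active = fluorescence ratio B-score at or below minus 3 SD of library scores, with starting-brightness B-score within 2 SD, cut at about -4.2 in these data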;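 note: channel flux triggered by added potassium and thallium sulfate stimulus; B-score of peak minus minimum fluorescence over baseline after thallium stimulus; more negative B-score means stronger Kir2.1 block with less thallium influx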
hERG rescue: shields human hERG channel from block by proarrhythmic agents. activation (rescue from dofetilide block), less the hit threshold, % at 10 µM. Q12809. 310,000 compounds, 0.51% hits. CHO-hERG, FluxOR thallium flux, dofetilide IC70 present;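 active = activation above the mean of controls blocked by dofetilide plus 5 SD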;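 note: thallium influx through hERG after potassium depolarization seen as dye fluorescence rise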
KCNQ1 pot: potentiates or activates the human KCNQ1 potassium channel. P51787. CHO-K1 KCNQ1, thallium flux FluxOR fluorescence; active compounds read high. B-score at 10 µM. 310,000 compounds, 0.35% hits;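 active = fluorescence ratio B-score, a plate-corrected score, at least three library SD, with initial intensity B-score within 5 SD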
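Assay system: stable KCNQ1 CHO-K1 line; medium: assay buffer, equal DMSO in all wells; timing: 90 min dye loading and 20 min compound exposure, both at room temperature; technique: kinetic FluxOR thallium fluorescence, 10-s 1-Hz baseline, 110-s post-stimulus read; read-out basis: B score of baseline-normalized fluorescence ratio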
KCNK3 block: human KCNK3 channel inhibition, primary screen; O14649; CHO-KCNK3 thallium flux, FluxOR fluorescence; active compounds read low; B-score at 10 µM; 340,000 compounds, 0.84% hits; AID 602410;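 active = B-score under library mean minus 4 SD, starting fluorescence ratio at most library mean plus 5 SD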;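 note: more negative B-score means stronger inhibition of thallium flux through KCNK3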
KCNK9 inh: blocks the human KCNK9 two-pore domain potassium channel; 310,000 compounds, 1.2% hits; HEK293 KCNK9, FluxOR thallium flux fluorescence; active compounds read low; B-score at 10 µM; AID 488922; Q9NPC2;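 active = ratio B-score over 3 SD below the library mean, with starting fluorescence within 5 SD of its mean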;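 note: negative B-score means less thallium flux so channel inhibition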
Target sequence (Q9NPC2 whole entry, looked up, the tested form may be a part): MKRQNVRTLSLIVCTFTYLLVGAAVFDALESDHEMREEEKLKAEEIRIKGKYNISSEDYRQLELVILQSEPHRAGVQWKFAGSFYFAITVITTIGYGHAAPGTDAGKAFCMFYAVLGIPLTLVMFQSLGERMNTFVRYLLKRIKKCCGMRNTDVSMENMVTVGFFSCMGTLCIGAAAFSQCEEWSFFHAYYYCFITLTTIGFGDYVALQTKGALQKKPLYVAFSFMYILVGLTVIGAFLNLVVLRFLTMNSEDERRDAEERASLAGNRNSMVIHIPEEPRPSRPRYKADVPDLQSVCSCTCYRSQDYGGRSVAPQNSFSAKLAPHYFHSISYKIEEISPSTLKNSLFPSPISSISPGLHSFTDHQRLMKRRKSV
KCNQ1 block: inhibitors of human KCNQ1 potassium channel. CHO-K1 KCNQ1, FluxOR thallium flux fluorescence; active compounds read high. 310,000 compounds, 1.3% hits. P51787. B-score at 10 µM;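 active = compounds whose thallium flux B-score, printed positive for inhibition, exceeds three library SD while starting fluorescence stays within three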;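 note: channel opened by potassium depolarization with thallium stimulus after 20 min compound exposure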
Active calls of the source: *. Most compounds without a hit are left out; they make up all but 3.7% or so of the library.

Results for O=C(CN1C(=O)NC(c2ccc(F)cc2)C1=O)Nc1ccc2c(c1)OCCO2 (stereo unspecified) ?
KCNK3 block: inactive

What do the screens show for `Cc1cc(O)c2c(c1)C(=O)[C@@]13Oc4c5c(c(O)c6c(O)cc(C)cc46)C(=O)C[C@H](O)[C@H]5[C@@H]1[C@@H](O)CC(=O)C3=C2O`?
KCNK3 block: inactive

What do the screens show for `CC(=O)N1c2ccc(S(=O)(=O)N3CCC(C(=O)Nc4cccc(C(F)(F)F)c4)CC3)cc2CC1C` (stereo unspecified)?
Kir21 block: -0.04; hERG rescue: -14; KCNQ1 pot: inactive; KCNK3 block: inactive; KCNK9 inh: inactive; KCNQ1 block: inactive

Results for CC(C)OC(=O)/C(=C\c1cccnc1)NC(=O)c1ccccc1 ?
Kir21 block: -0.15; hERG rescue: -5; KCNQ1 pot: inactive; KCNK3 block: inactive; KCNK9 inh: inactive; KCNQ1 block: inactive

Results for COc1ccc(/C(O)=C/c2nc3ccc(C(=O)NCCc4cccc(C)c4)cc3[nH]c2=O)cc1OC ?
Kir21 block: 0.51; hERG rescue: -12; KCNQ1 pot: inactive; KCNK3 block: inactive; KCNK9 inh: -8*; KCNQ1 block: inactive

Results for COCCN(C(=O)CNC(=O)c1ccco1)C(C(=O)NC1CCCCC1)c1cccs1 (stereo unspecified) ?
Kir21 block: -0.65; hERG rescue: -5; KCNQ1 pot: inactive; KCNK3 block: inactive; KCNK9 inh: inactive; KCNQ1 block: inactive

How did O=C(COC(=O)CC1CCCCC1)Nc1c(Cl)cccc1Cl do in these assays?
KCNK3 block: inactive

Results for CC1CCC(C(C)C)C(OC(=O)C[n+]2cc(-c3ccc(Cl)cc3)n3c2CCCCC3)C1 (stereo unspecified) ?
Kir21 block: -8.6*; hERG rescue: -25; KCNQ1 pot: inactive; KCNK3 block: -9.8*; KCNK9 inh: inactive; KCNQ1 block: 6*

Results for COCCCN1C(=O)C2C(C(=O)Nc3cccc(Cl)c3)C3C=CC2(O3)C1C(=O)NC1CCCCC1 (stereo unspecified) ?
Kir21 block: -0.4; hERG rescue: -6; KCNQ1 pot: inactive; KCNK3 block: inactive; KCNK9 inh: inactive; KCNQ1 block: inactive

Results for O=Cc1c(N2CCN(CCO)CC2)nc2ccccn2c1=O ?
Kir21 block: -3.3; hERG rescue: -16; KCNQ1 pot: inactive; KCNK3 block: inactive; KCNK9 inh: inactive; KCNQ1 block: 13*

How did O=C(Oc1ccc(/C=N/O)cc1)c1ccccc1 do in these assays?
Kir21 block: -5.6*; hERG rescue: -10; KCNQ1 pot: inactive; KCNK3 block: inactive; KCNK9 inh: inactive; KCNQ1 block: inactive

Results for Cc1ccc(C)c(N2C(=O)CC(Cc3ccc(Br)cc3)C2=O)c1 (stereo unspecified) ?
Kir21 block: -0.36; hERG rescue: -3; KCNQ1 pot: inactive; KCNK3 block: inactive; KCNK9 inh: inactive; KCNQ1 block: inactive

Results for OCCCc1nc2n(n1)C(c1ccccc1Cl)C=C(c1cccs1)N2 (stereo unspecified) ?
Kir21 block: -2.5; hERG rescue: -17; KCNQ1 pot: inactive; KCNK3 block: -10*; KCNK9 inh: inactive; KCNQ1 block: inactive

How did CC(=O)Nc1ccccc1OCC(=O)NCCC1=CCCCC1 do in these assays?
Kir21 block: -1.2; hERG rescue: -8; KCNQ1 pot: inactive; KCNK3 block: inactive; KCNK9 inh: inactive; KCNQ1 block: inactive

What do the screens show for `CCc1ccc2c(c1)Sc1ccccc1CC2N1CCN(C)CC1` (stereo unspecified)?
Kir21 block: -2.9; hERG rescue: -20; KCNQ1 pot: inactive; KCNK3 block: inactive; KCNK9 inh: inactive; KCNQ1 block: inactive

How did Cn1cc(/C=C2\SC(=S)N(NC(=O)c3ccccc3)C2=O)c2ccccc21 do in these assays?
Kir21 block: -0.78; hERG rescue: 9.5*; KCNQ1 pot: inactive; KCNK3 block: inactive; KCNK9 inh: inactive; KCNQ1 block: inactive

How did NC(=S)NN=CCn1cc([N+](=O)[O-])c(=O)[nH]c1=O do in these assays?
KCNK3 block: inactive

How did COc1ccc(Nc2nc(NCc3ccco3)nc(N)c2[N+](=O)[O-])cc1 do in these assays?
Kir21 block: 0.03; hERG rescue: -10; KCNQ1 pot: inactive; KCNK3 block: inactive; KCNK9 inh: -7.8*; KCNQ1 block: inactive

What do the screens show for `CCOC(=O)c1c(-c2ccccc2)csc1NC(=O)C(C)NCc1ccco1` (stereo unspecified)?
Kir21 block: -0.86; hERG rescue: -13; KCNQ1 pot: inactive; KCNK3 block: inactive; KCNK9 inh: inactive; KCNQ1 block: 7*

What do the screens show for `COc1ccccc1C1CCN(C(=O)C2CCCCC2)CC1`?
Kir21 block: -1.1; hERG rescue: -5; KCNQ1 pot: inactive; KCNK3 block: inactive; KCNK9 inh: inactive; KCNQ1 block: inactive

How did Cc1cc(C(=O)CCl)c(C)n1-c1cccc([N+](=O)[O-])c1 do in these assays?
Kir21 block: -1.2; hERG rescue: -10; KCNQ1 pot: 11*; KCNK3 block: inactive; KCNK9 inh: inactive; KCNQ1 block: inactive

How did CCn1c(CNC(=O)c2ccc3c(c2)OCO3)nnc1SCC(=O)Nc1cc(C)ccc1OC do in these assays?
Kir21 block: -0.44; hERG rescue: -16; KCNQ1 pot: inactive; KCNK3 block: inactive; KCNK9 inh: inactive; KCNQ1 block: 8*

What do the screens show for `CCn1c(/C=C/N(C)c2ccccc2)[n+](CC)c2ccc(Cl)cc21`?
Kir21 block: -1.7; hERG rescue: -22; KCNQ1 pot: inactive; KCNK3 block: inactive; KCNK9 inh: inactive; KCNQ1 block: 13*

What do the screens show for `Cc1cc(C)c2c(=N)c3ccccc3n(CCCCCCCCn3c4ccccc4c(=N)c4c(C)cc(C)nc43)c2n1`?
KCNK3 block: -10*

What do the screens show for `O=C(COC(=O)c1ccccc1)NCc1ccco1`?
Kir21 block: 0.77; hERG rescue: -3; KCNQ1 pot: inactive; KCNK3 block: inactive; KCNK9 inh: inactive; KCNQ1 block: inactive

What do the screens show for `COC(=O)c1ccc2c(c1C(=O)OC)CN(S(=O)(=O)C(C)(C)C)[C@H]2CCO`?
KCNK3 block: inactive

Results for CCn1c(SCC(=O)NCCCN2CCCC2=O)nnc1-c1cccc(C)c1 ?
KCNK3 block: inactive

How did O=C(N/N=C/c1c(O)n(-c2ccc(Cl)cn2)c(=O)c2ccccc12)c1ccncc1 do in these assays?
Kir21 block: -4.4; hERG rescue: -28; KCNQ1 pot: inactive; KCNK3 block: inactive; KCNK9 inh: -6.9*; KCNQ1 block: 11*

How did CCCc1cc(=O)oc2cc(C)cc(OCC(=O)N3CCC(C(=O)O)CC3)c12 do in these assays?
Kir21 block: 0.2; hERG rescue: -6; KCNQ1 pot: inactive; KCNK3 block: inactive; KCNK9 inh: inactive; KCNQ1 block: inactive
